# Measurements published in paper PMC3035813 (The Journal of neuroscience : the official journal of the …, 2009).
# No end group written: not given here.
# How the values were obtained:
# [1] = test system: adult male rats; assay: LH and testosterone in intact adult male rats after icv injection; assay type: in vivo, rat; conditions: 100 pmol kisspeptin-10 icv alone
# Method in brief: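 Intact adult male rats (280–310 g; 14 h light, 22°C) with lateral-ventricle cannulae (4 mm deep; 1 mm posterior, 1.2 mm lateral to bregma), tested 24–48 h after implantation. 5 μl icv injections at 60 min intervals; 100 pmol kisspeptin-10 given with the last. Controls received saline vehicle. Jugular blood was taken 60 min later (180 min). Serum testosterone was measured by commercial kit (sensitivity 0.1 ng/tube; intraassay CV 4.5%).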
# [2] = test system: GnRH neurons; assay: GnRH neuron firing, targeted extracellular recordings in brain slices; assay type: cell-based, mouse; conditions: 1 nM, 5 min, n=7
substance,measurement,setting,value
"kisspeptin-10 (YNWNSFGLRF; ends and bridges not checked; UniProt Q15726 112-121, looked up)",testosterone levels at 60-min,[1],2.17 ± 0.2
same,effect on GnRH neuron firing activity,[2],markedly increased GnRH neuron firing activity
